Series [1] has as its system Calvarial osteoblast. Description: Cytotoxicity against Sprague-Dawley rat calvarial osteoblasts assessed as reduction in cell viability at 0.000001 to 1 uM after 48 hrs by MTT assay. The format is cell-based. Put shortly: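 Osteoblasts came from pooled calvaria of 1-2-day-old Sprague-Dawley pups, isolated by sequential dispase/collagenase digestion. Cells were exposed to compound at 1 pM to 1 µM for 48 h, and viability was measured by MTT.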
(In general: Tetrazolium assays rely on reduction of a dye to a coloured formazan, in cell work by metabolically active cells.)

For series [2], the system named is Calvarial osteoblast. Description: Osteogenic activity in Sprague-Dawley rat calvarial osteoblasts assessed as mineralized nodule formation at 100 pM after 21 days by alizarin red-S staining based light microscopic method. It is filed as functional, cell-based. Put shortly:
(§1)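 Osteoblasts at 10,000–15,000 cells/cm² in duplicate plates, 21 days in differentiation medium, medium changed every 48 h. Cells fixed in 4% PFA, stained with alizarin red-S (40 mM, pH 4.5, 30 min) and photographed. Stain extracted with 10% acetic acid, pH brought to 4.5 with ammonium hydroxide, read at 405 nm, normalized to cell number.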

Series [3] has as its system Calvarial osteoblast. Description: Osteogenic activity in Sprague-Dawley rat calvarial osteoblasts assessed as mineralized nodule formation at 100 pM after 21 days by alizarin red-S staining based colorimetric method. The format is functional. The method, boiled down:
as §1

In series [4] the test system is Calvarial osteoblast. Description: Increase in Runx2 protein expression in Sprague-Dawley rat calvarial osteoblasts at 100 pM after 48 hrs by Western blot analysis. It is filed as functional, cell-based. Put shortly: (§2)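 Rat calvarial osteoblasts (pooled 1–2-day pups, collagenase/dispase digests) at 60–70% confluence treated 48 h. Whole-cell lysates immunoblotted with primary antibody overnight at 4 °C, then HRP secondary, with ECL detection. Densitometry gives fold change normalized to β-actin versus untreated cells. Mean ± SEM of three independent experiments.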

The subject of series [5] is Calvarial osteoblast. The experiment in a line: Increase in BMP2 protein expression in Sprague-Dawley rat calvarial osteoblasts at 100 pM after 48 hrs by Western blot analysis. It is filed as functional, cell-based. The method, boiled down: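 Rat calvarial osteoblasts at 60-70% confluence were treated 48 h. Whole-cell lysates were blotted, blocked in 5% milk, and probed with primary antibody overnight at 4 °C, then with HRP secondary and ECL detection. Densitometry was normalized to β-actin; fold change versus untreated cells, three independent experiments, mean ± SEM.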
On the technique in general: In western blotting, separated proteins are transferred to a membrane and probed.

The test system of series [6] is Calvarial osteoblast. Description: Increase in OCN protein expression in Sprague-Dawley rat calvarial osteoblasts at 100 pM after 48 hrs by Western blot analysis. It is filed as functional, cell-based. The method, boiled down: as §2
A short description of series [7]: Antioxidant activity assessed as DPPH radical scavenging activity at 500 ug/ml after 30 mins by spectrophotometric method relative to control. The format is functional. Put shortly:
(§3)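 The compound was serially diluted from 1000 to 1.95 µg·ml⁻¹ and mixed 1:1 with DPPH in methanol. After 30 min at room temperature, absorbance was read at 517 nm. Scavenging (%) = [(Abc − Abs)/Abc] × 100, where Abc is DPPH without compound.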

Series [8] can be described thus: Antioxidant activity assessed as DPPH radical scavenging activity at 1000 ug/ml after 30 mins by spectrophotometric method relative to control. It is filed as functional. The method, boiled down:
as §3

The nature of series [9]: Antioxidant activity assessed as DPPH radical scavenging activity at 1.95 ug/ml after 30 mins by spectrophotometric method relative to control. It is filed as functional. The method, boiled down: as §3
(Loss of DPPH colour is used to gauge radical scavenging.)

Series [10] in a line: Antioxidant activity assessed as SNP-induced nitric oxide free radical scavenging activity at 500 ug/ml after 150 mins by Griess reagent based method relative to control. The format is functional. The method, boiled down:
(§4)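 Serial dilutions (1000 to 1.95 µg·ml⁻¹) were mixed with sodium nitroprusside (10 mM) and incubated 150 min. An equal volume of Griess reagent was added, and absorbance was read at 546 nm. Percentage scavenging was calculated relative to the control without compound.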

The nature of series [11]: Antioxidant activity assessed as SNP-induced nitric oxide free radical scavenging activity at 1000 ug/ml after 150 mins by Griess reagent based method relative to control. It is filed as functional. Put shortly:
as §4

Series [12] is described as follows: Antioxidant activity assessed as SNP-induced nitric oxide free radical scavenging activity at lower concentration after 150 mins by Griess reagent based method relative to control. It is filed as functional. Put shortly:
as §4

The target in series [13] is I-kappa-B kinase (Rattus norvegicus) (UniProt Q9QY78+G3V926+Q6TMG5). Description: Inhibition of IKK in Sprague-Dawley rat calvarial osteoblasts assessed as reduction in TNFalpha-induced NFkB nuclear translocation at 100 pM after 24 hrs by immunofluorescence assay. Particulars: Calvarial osteoblast. It is filed as cell-based. The method, boiled down: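 Primary rat osteoblasts on chamber slides given TNFα (10 ng·ml⁻¹) for 24 h, with or without treatment. Then 4% PFA fixation, 0.1% Triton X-100, anti-NF-κB overnight, and Cy3 anti-rabbit secondary. Fluorescence imaged at excitation 552 nm, emission 570 nm.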

The subject of series [14] is Rattus norvegicus. The experiment in a line: Antiosteoporotic activity in Sprague-Dawley rat model of OVX-induced bone loss assessed as mineral apposition rate at 1 mg/kg, po via gavage for 12 weeks by microcomputed tomographic analysis (reference value: 0.169 +/- 0.004 umeter/day). It is filed as functional. The method, boiled down: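 Female Sprague-Dawley rats, 10-12 weeks old, ten per group, were ovariectomized and left 12 weeks for osteopenia. They were then dosed once daily by oral gavage for 12 weeks in 1% gum acacia vehicle. The estradiol arm received 100 µg·kg⁻¹ subcutaneously five days a week. Tetracycline and calcein were given intraperitoneally at 20 mg·kg⁻¹ each. Femur cross-sections (50 µm) were imaged by fluorescence microscopy for MAR and BFR.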

In series [15] the test system is Rattus norvegicus. Description: Antiosteoporotic activity in Sprague-Dawley rat model of OVX-induced bone loss assessed as increase in femoral bone strength by measuring energy at 5 mg/kg, po via gavage for 12 weeks by 3 point bending test (reference value: 46.27 +/- 4.36 mJ). It is filed as functional.
Series [16] relates to Rattus norvegicus. The experiment in a line: Antiosteoporotic activity in Sprague-Dawley rat model of OVX-induced bone loss assessed as increase in femoral bone strength by measuring stiffness at 5 mg/kg, po via gavage for 12 weeks by 3 point bending test (reference value: 122.07 +/- 12.18 N/mm). The format is functional.
In series [17] the test system is Rattus norvegicus. The experiment in a line: Antiosteoporotic activity in Sprague-Dawley rat model of OVX-induced bone loss assessed as decrease in serum CTX level at 1 to 5 mg/kg, po via gavage for 12 weeks by ELISA. The format is functional, organism-based. The method, boiled down: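 Ovariectomy model as above: 12 weeks of osteopenia, then 12 weeks of daily gavage or subcutaneous estradiol. Serum was separated at autopsy, and CTX and PINP were measured by ELISA kits.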

Series [18] concerns Rattus norvegicus. The experiment in a line: Upregulation of BMP2 mRNA expression in femur bone of Sprague-Dawley rat model of OVX-induced bone loss at 1 to 5 mg/kg, po via gavage for 12 weeks by qPCR analysis. It is filed as functional, organism-based. The method, boiled down: (§5)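 Ovariectomized female SD rats, osteopenic after 12 weeks, dosed orally once daily for 12 weeks (1.0 or 5.0 mg·kg⁻¹·day⁻¹, 1% gum acacia vehicle); sham and OVX vehicle groups included. Femurs collected at sacrifice for qRT-PCR, analysed by the ΔΔCT method.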

Series [19] relates to Rattus norvegicus. The experiment in a line: Upregulation of Runx2 mRNA expression in femur bone of Sprague-Dawley rat model of OVX-induced bone loss at 1 to 5 mg/kg, po via gavage for 12 weeks by qPCR analysis. It is filed as functional, organism-based. Put shortly: as §5
Series [20] is described as follows: Toxicity in Sprague-Dawley rat model of OVX-induced bone loss assessed as uterine weight at 1 mg/kg, po via gavage for 12 weeks (reference value: 0.12 +/- 0.02 g). It is filed as organism-based. The conditions noted are these: in vivo, 2016 h.
A short description of series [21]: Toxicity in Sprague-Dawley rat model of OVX-induced bone loss assessed as luminal area at 1 mg/kg, po via gavage for 12 weeks (reference value: 0.01 +/- 0.0004 mm2). The format is organism-based. The conditions noted are these: in vivo, 2016 h.
The nature of series [22]: Toxicity in Sprague-Dawley rat model of OVX-induced bone loss assessed as luminal epithelial height at 5 mg/kg, po via gavage for 12 weeks (reference value: 27.29 +/- 0.96 umeter). It is filed as organism-based. The conditions noted are these: in vivo, 2016 h.

The source made the active and inactive calls. The rule behind the calls is not given here.

For the molecule `CCOC(=O)c1cc2c([nH]c3ccccc32)c(C(c2nnnn2C(C)(C)C)N2CCN(C)CC2)n1` (configuration not stated), the Activity result is “Non-Toxic” in series [1]; 70% in series [3]; 43.5% in [7]; 47.8% in series [8]; 3.34% in series [9]; 31.4% in series [10]. The Activity in series [11] amounted to 19.3%; in series [12], 4.07%; in series [14], 1.062 micrometer/day; in series [15], 60.87 mJ; in series [16] it was 146.6 N/mm; in series [20], 0.13 g. The Activity in series [21] came out at 0.012 mm2; in [22] it was 3.61 um. Also, the result in series [2], in [4], in series [5], in series [6], in series [17] and in [18] was Active. Moreover, the outcome in series [19] was Active. Also, the inhibition result in series [13] was “Active”.

(Values after ChEMBL document CHEMBL4325822, “Discovery of a tetrazolyl β-carboline with in vitro and in vivo osteoprotective activity under estrogen-deficient conditions” (Medchemcomm, 2018).)
